Assay [1] addresses T1, Alpha-1A adrenergic receptor (Homo sapiens, UniProt P35348).
T1 sequence (P35348 whole entry): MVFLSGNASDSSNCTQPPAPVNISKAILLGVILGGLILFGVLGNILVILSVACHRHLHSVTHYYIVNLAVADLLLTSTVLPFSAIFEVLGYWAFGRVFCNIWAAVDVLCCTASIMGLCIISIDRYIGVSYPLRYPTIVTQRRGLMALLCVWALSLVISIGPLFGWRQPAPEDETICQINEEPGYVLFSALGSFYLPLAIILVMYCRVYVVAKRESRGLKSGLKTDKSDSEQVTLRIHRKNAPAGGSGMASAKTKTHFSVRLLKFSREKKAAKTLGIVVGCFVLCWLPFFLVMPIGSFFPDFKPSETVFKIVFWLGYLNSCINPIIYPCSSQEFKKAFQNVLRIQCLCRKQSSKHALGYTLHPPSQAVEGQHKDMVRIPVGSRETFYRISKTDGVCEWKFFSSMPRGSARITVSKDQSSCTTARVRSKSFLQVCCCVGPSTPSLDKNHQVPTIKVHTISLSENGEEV
The assay can be described thus: Binding affinity determined by displacement of [3H]prazosin from alpha-1A adrenergic receptor. On the technique in general: Displacement assays read how much labelled ligand stays bound in the presence of the test substance.

The target of assay [2] is T2, Alpha-1B adrenergic receptor (Homo sapiens, UniProt P35368).
T2 sequence (P35368 whole entry): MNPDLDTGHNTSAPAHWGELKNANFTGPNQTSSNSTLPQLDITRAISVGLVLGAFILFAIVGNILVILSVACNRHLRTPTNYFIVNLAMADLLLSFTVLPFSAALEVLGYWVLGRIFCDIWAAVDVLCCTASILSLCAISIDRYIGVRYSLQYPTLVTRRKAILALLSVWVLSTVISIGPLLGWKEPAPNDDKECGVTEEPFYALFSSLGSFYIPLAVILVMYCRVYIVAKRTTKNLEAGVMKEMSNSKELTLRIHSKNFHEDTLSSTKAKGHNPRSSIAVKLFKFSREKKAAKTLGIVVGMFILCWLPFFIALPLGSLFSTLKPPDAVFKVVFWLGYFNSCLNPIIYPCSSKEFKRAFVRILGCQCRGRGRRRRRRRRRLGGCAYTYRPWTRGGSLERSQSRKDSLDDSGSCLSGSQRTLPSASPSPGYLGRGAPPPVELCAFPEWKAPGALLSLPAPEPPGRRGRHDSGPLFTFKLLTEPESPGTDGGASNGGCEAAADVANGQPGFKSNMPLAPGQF
The experiment in a line: Binding affinity determined by displacement of [3H]prazosin from alpha-1B adrenergic receptor.

Assay [3] concerns the target T3, Alpha-2B adrenergic receptor (Homo sapiens, UniProt P18089).
T3 sequence (P18089 whole entry): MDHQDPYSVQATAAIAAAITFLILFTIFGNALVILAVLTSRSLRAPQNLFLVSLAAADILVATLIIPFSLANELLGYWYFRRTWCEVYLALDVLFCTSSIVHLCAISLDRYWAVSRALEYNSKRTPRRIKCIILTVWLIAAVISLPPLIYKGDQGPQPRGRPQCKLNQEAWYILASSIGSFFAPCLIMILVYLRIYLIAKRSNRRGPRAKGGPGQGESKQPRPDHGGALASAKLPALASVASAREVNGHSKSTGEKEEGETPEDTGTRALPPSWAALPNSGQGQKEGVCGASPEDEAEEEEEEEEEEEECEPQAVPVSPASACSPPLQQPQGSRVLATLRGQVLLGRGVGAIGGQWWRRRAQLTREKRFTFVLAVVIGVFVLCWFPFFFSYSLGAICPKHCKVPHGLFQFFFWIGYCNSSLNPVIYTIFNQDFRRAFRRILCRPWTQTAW
The experiment in a line: Binding affinity determined by displacement of [3H]rauwolscine from alpha-2B adrenergic receptor.

In assay [4] the target is T4, Alpha-1D adrenergic receptor (Homo sapiens, UniProt P25100).
T4 sequence (P25100 whole entry): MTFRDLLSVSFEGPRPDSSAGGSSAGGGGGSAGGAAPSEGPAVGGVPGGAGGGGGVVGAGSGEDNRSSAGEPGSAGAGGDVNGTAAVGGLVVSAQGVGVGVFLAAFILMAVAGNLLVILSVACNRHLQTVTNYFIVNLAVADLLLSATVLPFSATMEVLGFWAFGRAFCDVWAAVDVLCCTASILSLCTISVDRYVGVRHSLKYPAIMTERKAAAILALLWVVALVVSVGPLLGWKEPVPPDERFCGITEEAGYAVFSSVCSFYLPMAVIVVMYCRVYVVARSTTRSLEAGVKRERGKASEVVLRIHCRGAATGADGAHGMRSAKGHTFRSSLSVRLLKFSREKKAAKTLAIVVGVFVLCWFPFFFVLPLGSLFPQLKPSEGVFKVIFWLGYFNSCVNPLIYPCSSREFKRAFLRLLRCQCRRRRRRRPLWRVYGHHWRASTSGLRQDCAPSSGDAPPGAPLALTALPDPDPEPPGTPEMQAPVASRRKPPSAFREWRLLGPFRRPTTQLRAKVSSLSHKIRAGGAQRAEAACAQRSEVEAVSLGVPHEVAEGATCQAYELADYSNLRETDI
The assay can be described thus: Binding affinity determined by displacement of [3H]prazosin from alpha-1D adrenergic receptor. Put shortly: (§1)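 Radioligand displacement binding at the cloned receptor, incubated for 30 min.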

Assay [5] concerns the target Voltage-gated L-type calcium channel (Rattus norvegicus, UniProt P22002+Q02485+P27732). The experiment in a line: Binding affinity at the L-type [Ca2+] channel from rat brain homogenate by [3H]nitrendipine displacement. In kind it is tissue-based.
Assay [6] has as its target T5, Alpha-2A adrenergic receptor (Homo sapiens, UniProt P08913).
T5 sequence (P08913 whole entry): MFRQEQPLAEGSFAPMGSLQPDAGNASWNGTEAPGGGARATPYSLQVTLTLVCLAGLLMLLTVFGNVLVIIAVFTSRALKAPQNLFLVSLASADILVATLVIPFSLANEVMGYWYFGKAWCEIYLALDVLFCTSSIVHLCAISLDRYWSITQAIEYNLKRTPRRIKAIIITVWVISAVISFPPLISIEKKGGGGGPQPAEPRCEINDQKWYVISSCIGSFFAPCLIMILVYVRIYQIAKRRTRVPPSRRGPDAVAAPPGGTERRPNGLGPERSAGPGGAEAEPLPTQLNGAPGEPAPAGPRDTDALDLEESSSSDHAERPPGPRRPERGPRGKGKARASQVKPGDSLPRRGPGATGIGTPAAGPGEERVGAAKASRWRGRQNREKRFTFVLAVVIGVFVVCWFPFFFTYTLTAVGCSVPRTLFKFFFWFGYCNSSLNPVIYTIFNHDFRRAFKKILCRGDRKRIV
The experiment in a line: Binding affinity determined by displacement of [3H]rauwolscine from alpha-2A adrenergic receptor. In a few lines:
as §1

In assay [7] the target is T6, Alpha-2C adrenergic receptor (Homo sapiens, UniProt P18825).
T6 sequence (P18825 whole entry): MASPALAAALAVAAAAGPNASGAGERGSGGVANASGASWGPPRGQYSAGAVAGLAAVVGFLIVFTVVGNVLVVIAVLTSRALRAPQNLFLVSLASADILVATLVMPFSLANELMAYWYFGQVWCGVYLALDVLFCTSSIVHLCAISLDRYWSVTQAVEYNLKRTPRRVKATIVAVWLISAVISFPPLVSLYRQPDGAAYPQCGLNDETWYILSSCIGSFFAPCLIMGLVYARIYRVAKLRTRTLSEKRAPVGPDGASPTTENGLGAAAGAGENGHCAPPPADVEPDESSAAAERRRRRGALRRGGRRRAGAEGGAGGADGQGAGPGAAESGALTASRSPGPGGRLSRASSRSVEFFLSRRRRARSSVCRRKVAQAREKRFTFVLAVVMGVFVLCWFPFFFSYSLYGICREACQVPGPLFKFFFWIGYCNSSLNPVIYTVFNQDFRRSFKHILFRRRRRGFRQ
The assay can be described thus: Binding affinity assayed by displacement of [3H]rauwolscine from human alpha-2C adrenergic receptor. In a few lines:
as §1

Where only a bound is given, the exact number is not on record here.

Take `CNC(=O)C1=C(C)NC(C)=C(C(=O)NCCCN2CCC(c3ccccc3)(c3ccccc3)CC2)C1c1ccc([N+](=O)[O-])cc1` (stereo not given): the Ki (usually a measure of affinity in units of concentration, obtained from inhibition or displacement) was 4.47 nM in assay [1], 490 nM in assay [2], 933 nM in assay [3] and 759 nM in assay [4]. The “Log Ki” value in assay [5] is given as < -6.

Turning to `CO/C(O)=C1\C(C)=NC(C)=C(C(=O)NCCCN2CCC(c3ccccc3)(c3ccccc3)CC2)C1c1ccc([N+](=O)[O-])c(OC)c1` (stereo not given), the Ki in assay [1] is 1.48 nM; in assay [2], 162 nM; in assay [6] it was 631 nM; in assay [3], 575 nM; in assay [4], 316 nM; in assay [7], 398 nM. Besides, the “Log Ki” value in assay [5] was < -6.

Regarding `CC1=C(C(=O)O)C(c2ccc3c(c2)OCO3)C(C(=O)NCCCN2CCC(c3ccccc3)(c3ccccc3)CC2)=C(C)N1` (stereo not given), the Ki in assay [1] is 316 nM; in assay [2], 977 nM; in assay [6], 1170 nM; in assay [3], 200 nM; in assay [4] it was 1740 nM; in assay [7], 776 nM.

Regarding `CC(C)C1=C(C(N)=O)C(c2ccc([N+](=O)[O-])cc2)C(C(=O)NCCCN2CCC(c3ccccc3)(c3ccccc3)CC2)=C(C(C)C)N1` (stereo not given), the Ki in assay [1] is 53.7 nM; in assay [4], 347 nM.

Take `CO/C(O)=C1\C(C)=NC(C)=C(C(=O)NCCCN2CCC(c3ccccc3)(c3ccccc3)CC2)C1c1ccc(Cl)cc1` (stereo not given): the inhibitory constant (Ki) in assay [1] was 1.78 nM; in assay [2] it was 123 nM; in assay [6], 2140 nM; in assay [3] it was 2290 nM; in assay [4] it was 447 nM; in assay [7] it was 1000 nM. Also, the “Log Ki” value in assay [5] is given as < -6.

`CC1=C(C(=O)NCCCN2CCC(c3ccccc3)(c3ccccc3)CC2)C(c2ccc([N+](=O)[O-])cc2)C(C(=O)N(C)C)=C(C)N1` (stereo not given): the “Log Ki” value in assay [5] is reported as < -6.

In the case of `CO/C(O)=C1\C(C)=NC(C)=C(C(=O)NCCCN2CCC(c3ccccc3)(c3ccccc3)CC2)C1c1ccc(OC)cc1` (stereo not given), the Ki in assay [1] is 7.08 nM; in assay [2] it was 204 nM; in assay [6] it was 2190 nM; in assay [3] it was 1510 nM; in assay [4], 490 nM; in assay [7], 1150 nM. The “Log Ki” value in assay [5] is listed as < -6.

Regarding `CO/C(O)=C1\C(C)=NC(C)=C(C(=O)NCCCN2CCC(c3ccccc3)CC2)C1c1ccc(Cl)c([N+](=O)[O-])c1` (stereo not given), the Ki in assay [1] was 0.525 nM; in assay [2], 41.7 nM; in assay [6] it was 110 nM; in assay [3], 91.2 nM; in assay [4], 126 nM; in assay [7] it was 47.9 nM. Moreover, the “Log Ki” value in assay [5] is on record as < -6.

Consider `CO/C(O)=C1\C(C)=NC(C)=C(C(=O)N(C)CCCN2CCC(c3ccccc3)(c3ccccc3)CC2)C1c1ccc([N+](=O)[O-])cc1` (stereo not given), for which the Ki in assay [1] is 20.4 nM; in assay [2] it was 240 nM; in assay [6], 676 nM; in assay [3] it was 490 nM; in assay [4] it was 501 nM; in assay [7], 245 nM. The “Log Ki” value in assay [5] is listed as < -6.

As to `CNC(=O)C1=C(C)NC(C)=C(C(=O)NCCCN2CCC(c3ccccc3)(c3ccccc3)CC2)C1c1ccc2c(c1)OCO2` (stereo not given), the Ki in assay [1] is 16.2 nM; in assay [2], 1780 nM; in assay [6] it was 2090 nM; in assay [3] it was 575 nM; in assay [7] it was 1020 nM.

On to `CO/C(O)=C1\C(C)=NC(C)=C(C(=O)NCCCN2CCC(c3ccccc3)(c3ccccc3)CC2)C1c1ccc(C#N)cc1` (stereo not given), for which the Ki is 1.82 nM in assay [1]; 151 nM in assay [2]; 759 nM in assay [6]; 1260 nM in assay [3]; 380 nM in assay [4]; 871 nM in assay [7]. For the same molecule, the “Log Ki” value in assay [5] was < -6.

With `CC(=O)C1=C(C)NC(C)=C(C(=O)NCCCN2CCC(c3ccccc3)(c3ccccc3)CC2)C1c1ccc([N+](=O)[O-])cc1` (stereo not given), the “Log Ki” value in assay [5] is listed as < -6.

For the molecule `CCC1=C(C(N)=O)C(c2ccc([N+](=O)[O-])cc2)C(C(=O)NCCCN2CCC(c3ccccc3)(c3ccccc3)CC2)=C(CC)N1` (stereo not given), the Ki in assay [6] was 355 nM.

`CO/C(O)=C1\C(C)=NC(C)=C(C(=O)NCCN2CCC(c3ccccc3)(c3ccccc3)CC2)C1c1ccc([N+](=O)[O-])cc1` (stereo not given): the Ki in assay [1] is 8.71 nM; in assay [2] it was 77.6 nM; in assay [6], 447 nM; in assay [3], 513 nM; in assay [4] it was 1150 nM; in assay [7], 245 nM. For the same molecule, the “Log Ki” value in assay [5] is recorded as < -6.

Consider `CC1=C(C(N)=O)C(c2ccc([N+](=O)[O-])cc2)C(C(=O)NCCCN2CCC(c3ccccc3)(c3ccccc3)CC2)=C(C)N1` (single isomer, unassigned; (+)), for which the Ki in assay [3] was 407 nM; in assay [4], 398 nM.

As to `CC1=C(C(N)=O)C(c2ccc([N+](=O)[O-])cc2)C(C(=O)NCCCN2CCC(c3ccccc3)(c3ccccc3)CC2)=C(C)N1` (single isomer, unassigned; (-)), the figures for the Ki in assay [3] and in assay [4] were 282 nM and 224 nM, respectively.

For the molecule `CC1=C(C(N)=O)C(c2ccc([N+](=O)[O-])cc2)C(C(=O)NCCCN2CCC(c3ccccc3)(c3ccccc3)CC2)=C(C)N1` (stereo in doubt; 19), the “Log Ki” value in assay [5] is listed as < -6.

The record behind these values is ChEMBL document CHEMBL1131023, “Identification of a dihydropyridine as a potent alpha1a adrenoceptor-selective antagonist that inhibits phenylephrine-induced contraction of the human prostate” (J Med Chem, 1998).
